ChEMBL document CHEMBL5137066, “Discovery of BLU-945, a Reversible, Potent, and Wild-Type-Sparing Next-Generation EGFR Mutant Inhibitor for Treatment-Resistant Non-Small-Cell Lung Cancer” (J Med Chem, 2022)
Active and inactive are the calls of the source. No cut-off for these calls is given here.

Experiments:
[1] = Volume of distribution at steady state in cynomolgus monkey at 0.5 mg/kg, iv; type: ADME, organism-based, Macaca fascicularis; conditions: in vivo, read-out: Vdss
NCI-H1975 [2] = assay: Antitumor activity against human NCI-H1975 cells xenografted in BALB/c mouse assessed as reduction in tumor volume at 100 mg/kg , po bid administered via oral gavage for 14 days; type: functional, organism-based; conditions: time 14.0 day
Procedure, shortened: (§1)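 Female BALB/c nude mice, 6–8 weeks old, inoculated s.c. in right flank with 5 × 10^6 NCI-H1975 cells in PBS:Matrigel 1:1. Randomized and dosed by oral gavage BID once mean tumor volume reached ~155 mm3. Tumor size and body weight measured every second day. Volume = 0.5ab2 (a, b long and short diameters). Plasma taken 2, 6, 12 h after the last dose for LC-MS/MS.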

[3] = Intrinsic clearance in cynomolgus monkey liver microsomes in presence of NADPH; type: ADME, Macaca fascicularis, Microsome
Procedure, shortened: (§2)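 Intrinsic clearance measured in isolated liver microsomes of each species with NADPH, expressed in μL/min/mg.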

[4] = Volume of distribution at steady state in Sprague-Dawley rat at 1 mg/kg, iv; type: ADME, organism-based; conditions: in vivo, read-out: Vdss
[5] = Plasma clearance in Sprague-Dawley rat at 1 mg/kg, iv; type: ADME, organism-based
Procedure, shortened: (§3)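 Sprague–Dawley rats (n = 3), single IV bolus of 1 mg/kg in 10% DMSO, 10% solutol, 80% of a 20% HP-β-CD solution (in water or in saline, depending on compound). Clearance is plasma clearance after the IV bolus.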

[6] = Half life in cynomolgus monkey at 0.5 mg/kg, iv; type: ADME, organism-based, Macaca fascicularis; conditions: in vivo
Procedure, shortened: (§4)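 Cynomolgus monkeys given a single IV bolus of 0.5 mg/kg in 5% DMSO + 5% kolliphor HS 15 + 90% saline. Clearance is plasma clearance after the bolus.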

NSCLC = type: functional, organism-based; conditions: Homo sapiens, dose 75-100 mg/kg, route po, time 56.0 day
[7] = Plasma protein binding in dog assessed as unbound fraction by ultracentrifugation method; type: ADME, cell-free, Canis lupus familiaris
Procedure, shortened: (§5)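 Plasma protein binding determined by ultracentrifugation, reported as the unbound fraction.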

NCI-H1975 [8] = assay: Antitumor activity against human NCI-H1975 cells xenografted in BALB/c mouse assessed as reduction in tumor volume at 30 mg/kg, po bid administered via oral gavage for 14 days; type: functional, organism-based; conditions: time 14.0 day; procedure, shortened: as §1
[9] = system: Ba/F3 EGFR-T790M/C797S/L858R; assay: Antitumor activity against mouse Ba/F3 EGFR-T790M/C797S/L858R cells implanted in NOD SCID mouse assessed as reduction in tumor volume at 100 mg/kg, po bid administered via oral gavage for 14 days; type: functional, organism-based; conditions: time 14.0 day
[10] = Toxicity in BALB/c nude mouse xenografted with human NCI-H1975 cells assessed as effect on body weight at 100 mg/kg , po bid administered via oral gavage for 14 days; type: organism-based; conditions: in vivo, 336 h, time 14 day; procedure, shortened: as §1
[11] = Thermodynamic solubility of the compound at pH 1.5; type: physicochemical; conditions: buffer
[12] = Toxicity in BALB/c nude mouse xenografted with human NCI-H1975 cells assessed as effect on body weight at 25 mg/kg , po qd administered via oral gavage for 14 days; type: organism-based; conditions: in vivo, 336 h, time 14 day
Procedure, shortened: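 Female BALB/c nude mice, 6–8 weeks old, bearing s.c. right-flank NCI-H1975 xenografts (5 × 10^6 cells in PBS:Matrigel 1:1). Once-daily oral gavage began at mean tumor volume ~155 mm3. Body weight and tumor size recorded every second day.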

[13] = Oral bioavailability in Beagle dog at […], iv; type: ADME, organism-based, Canis lupus familiaris; conditions: in vivo, dose 2.5 mg/kg
[14] = Lipophilicity, logD of compound at pH 7.4; type: physicochemical; conditions: buffer
[15] = Toxicity in BALB/c nude mouse xenografted with human NCI-H1975 cells assessed as effect on body weight at 30 mg/kg, po bid administered via oral gavage for 14 days; type: organism-based; conditions: in vivo, 336 h, time 14 day; procedure, shortened: as §1
[16] = system: Ba/F3 EGFR-Del19/T790M/C797S; assay: Antitumor activity against osimertinib-resistant mouse Ba/F3 EGFR-Del19/T790M/C797S cells implanted in NOD SCID mouse assessed as reduction in tumor volume at 100 mg/kg , po bid administered via oral gavage for 14 days; type: functional, organism-based; conditions: time 14.0 day
[17] = Plasma protein binding in cynomolgus monkey assessed as unbound fraction by ultracentrifugation method; type: ADME, cell-free, Macaca fascicularis; procedure, shortened: as §5
[18] = Plasma protein binding in human assessed as unbound fraction by ultracentrifugation method; type: ADME, cell-free; procedure, shortened: as §5
[19] = Volume of distribution at steady state in Beagle dog at 0.5 mg/kg, iv; type: ADME, organism-based, Canis lupus familiaris; conditions: in vivo, read-out: Vdss
[20] = Intrinsic clearance in human liver microsomes in presence of NADPH; type: ADME, Microsome; procedure, shortened: as §2
[21] = Oral bioavailability in Sprague-Dawley rat at […]; type: ADME, organism-based; conditions: in vivo, dose 2.5 mg/kg
[22] = Apparent permeability across apical to basolateral side in MDCK-MDR1 cells; type: ADME, cell-based, Canis lupus familiaris; conditions: dog
[23] = Plasma clearance in cynomolgus monkey at 0.5 mg/kg, iv; type: ADME, organism-based, Macaca fascicularis; procedure, shortened: as §4
[24] = Intrinsic clearance in human hepatocytes assessed per million cells; type: ADME, cell-based, Hepatocyte
Procedure, shortened: (§6)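 Intrinsic clearance measured in isolated hepatocytes of each species, expressed in μL/min/million cells.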

[25] = Clearance in cynomolgus monkey at 0.5 mg/kg,iv; type: ADME, organism-based, Macaca fascicularis; conditions: in vivo; procedure, shortened: as §4
[26] = Thermodynamic solubility of the compound at pH 6.5; type: physicochemical; conditions: buffer
[27] = Plasma clearance in beagle dog at 0.5 mg/kg, iv; type: ADME, organism-based, Canis lupus familiaris
Procedure, shortened: (§7)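 Beagle dogs, single IV dose of 0.5 mg/kg in 5% DMSO + 5% kolliphor HS 15 + 90% saline. Clearance is plasma clearance.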

[28] = Half life in Sprague-Dawley rat at 1 mg/kg, iv; type: ADME, organism-based; conditions: in vivo; procedure, shortened: as §3
[29] = Oral bioavailability in cynomolgus monkey at […], iv; type: ADME, organism-based, Macaca fascicularis; conditions: in vivo, dose 2.5 mg/kg
[30] = Half life in beagle dog at 0.5 mg/kg, iv; type: ADME, organism-based, Canis lupus familiaris; conditions: in vivo; procedure, shortened: as §7
[31] = Plasma protein binding in rat assessed as unbound fraction by ultracentrifugation method; type: ADME, cell-free; procedure, shortened: as §5
[32] = Intrinsic clearance in rat liver microsomes in presence of NADPH; type: ADME, Microsome; procedure, shortened: as §2
[33] = Intrinsic clearance in dog liver microsomes in presence of NADPH; type: ADME, Canis lupus familiaris, Microsome; procedure, shortened: as §2
[34] = Intrinsic clearance in dog hepatocytes assessed per million cells; type: ADME, cell-based, Canis lupus familiaris, Hepatocyte; procedure, shortened: as §6
[35] = Clearance in Sprague-Dawley rat at 1 mg/kg, iv; type: ADME, organism-based; conditions: in vivo; procedure, shortened: as §3
[36] = Intrinsic clearance in rat hepatocytes assessed per million cells; type: ADME, cell-based, Hepatocyte; procedure, shortened: as §6
[37] = Oral bioavailability in Sprague-Dawley rat at 5 mg/kg; type: ADME, organism-based; conditions: in vivo
Procedure, shortened: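 Sprague–Dawley rats (n = 3) received 1 mg/kg IV and 5 mg/kg PO. IV vehicle was 10% DMSO/10% solutol/80% (20% HP-β-CD). PO vehicle was a suspension in 20% solutol in 0.5% MC in water, or a solution matching the IV vehicle, depending on compound.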

[38] = target: T1, Epidermal growth factor receptor (Homo sapiens, UniProt P00533, L858R/T790M); assay: Inhibition of EGF stimulated EGFR L858R/T790M double mutant phosphorylation in human NCI-H1975 cells preincubated for 4 to 5 hrs followed by EGF stimulation for 10 mins by AlphaLISA method; type: cell-based
[39] = target: T2, Epidermal growth factor receptor (Homo sapiens, UniProt P00533); assay: Inhibition of wild type EGFR in human A-431 cells preincubated for 4 to 5 hrs followed by EGF stimulation for 10 mins by AlphaLISA method; type: cell-based
[40] = Unbound clearance in cynomolgus monkey assessed as clearance/free fraction ratio at 0.5 mg/kg, iv; type: ADME, organism-based, Macaca fascicularis; conditions: in vivo
Procedure, shortened: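 Cynomolgus monkey, 0.5 mg/kg IV bolus in 5% DMSO/5% kolliphor HS 15/90% saline. Unbound clearance = in vivo plasma clearance divided by the free fraction. Free fraction comes from plasma protein binding measured by ultracentrifugation.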

[41] = target: T2, Epidermal growth factor receptor; assay: Inhibition of N-terminal GST tagged recombinant wild type human EGFR expressed in baculovirus infected Sf9 insect cells expression system using 5-FAM-EEPLYINSFPAKKK-CONH peptide as substrate preincubated for 10 mins followed by peptide substrate addition in presence of ATP
[42] = Efflux ratio of apparent permeability in MDCK-MDR1 cells; type: ADME, cell-based, Canis lupus familiaris; conditions: dog
[43] = Intrinsic clearance in cynomolgus monkey hepatocytes assessed per million cells; type: ADME, cell-based, Macaca fascicularis, Hepatocyte; procedure, shortened: as §6
[44] = target: T1, Epidermal growth factor receptor; assay: Inhibition of N-terminal GST tagged recombinant human EGFR L858R/T790M (669 to end residues) double mutant expressed in baculovirus infected Sf9 insect cells expression system using 5-FAM-EEPLYINSFPAKKK-CONH peptide as substrate preincubated for 10 mins followed by peptide substrate addition in presence of ATP
[45] = Inhibition of N-terminal GST tagged recombinant human EGFR L858R/T790M/C790S (668 to end residues) triple mutant expressed in baculovirus infected Sf9 insect cells using 5-FAM-EEPLYINSFPAKKK-CONH peptide as substrate preincubated for 10 mins followed by peptide substrate addition in presence of ATP

T1 sequence (P00533 25-1210 T790M/L858R limits assumed): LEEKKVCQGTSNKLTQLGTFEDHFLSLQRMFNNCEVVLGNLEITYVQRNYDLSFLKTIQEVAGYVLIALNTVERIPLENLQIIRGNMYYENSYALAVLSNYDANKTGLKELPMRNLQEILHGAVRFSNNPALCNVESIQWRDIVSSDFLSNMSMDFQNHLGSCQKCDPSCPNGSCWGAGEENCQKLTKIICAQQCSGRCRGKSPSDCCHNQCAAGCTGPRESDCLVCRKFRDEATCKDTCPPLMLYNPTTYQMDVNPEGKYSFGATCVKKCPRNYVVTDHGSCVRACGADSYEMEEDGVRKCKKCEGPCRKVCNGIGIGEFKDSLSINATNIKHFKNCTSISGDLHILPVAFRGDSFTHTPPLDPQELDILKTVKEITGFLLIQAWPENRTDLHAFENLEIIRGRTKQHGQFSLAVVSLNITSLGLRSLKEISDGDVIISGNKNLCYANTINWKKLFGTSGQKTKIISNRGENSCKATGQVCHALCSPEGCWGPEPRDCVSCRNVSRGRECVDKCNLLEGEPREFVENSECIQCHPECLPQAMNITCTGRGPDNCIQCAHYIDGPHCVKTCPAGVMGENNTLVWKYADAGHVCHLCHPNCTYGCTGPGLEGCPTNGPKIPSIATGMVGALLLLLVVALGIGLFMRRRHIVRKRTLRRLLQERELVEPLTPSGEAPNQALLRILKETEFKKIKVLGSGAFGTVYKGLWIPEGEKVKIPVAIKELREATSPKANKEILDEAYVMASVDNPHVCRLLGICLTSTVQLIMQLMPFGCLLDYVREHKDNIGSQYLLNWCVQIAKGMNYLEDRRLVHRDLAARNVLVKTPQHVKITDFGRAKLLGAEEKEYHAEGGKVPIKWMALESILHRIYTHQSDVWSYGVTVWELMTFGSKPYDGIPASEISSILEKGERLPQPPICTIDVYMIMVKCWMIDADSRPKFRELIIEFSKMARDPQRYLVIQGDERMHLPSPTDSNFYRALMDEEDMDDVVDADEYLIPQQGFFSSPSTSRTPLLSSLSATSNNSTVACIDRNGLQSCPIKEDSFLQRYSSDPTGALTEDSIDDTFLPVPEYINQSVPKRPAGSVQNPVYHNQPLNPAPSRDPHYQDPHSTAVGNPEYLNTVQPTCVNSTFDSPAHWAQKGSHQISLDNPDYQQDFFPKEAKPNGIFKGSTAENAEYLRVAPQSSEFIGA
T2 sequence (P00533 whole entry): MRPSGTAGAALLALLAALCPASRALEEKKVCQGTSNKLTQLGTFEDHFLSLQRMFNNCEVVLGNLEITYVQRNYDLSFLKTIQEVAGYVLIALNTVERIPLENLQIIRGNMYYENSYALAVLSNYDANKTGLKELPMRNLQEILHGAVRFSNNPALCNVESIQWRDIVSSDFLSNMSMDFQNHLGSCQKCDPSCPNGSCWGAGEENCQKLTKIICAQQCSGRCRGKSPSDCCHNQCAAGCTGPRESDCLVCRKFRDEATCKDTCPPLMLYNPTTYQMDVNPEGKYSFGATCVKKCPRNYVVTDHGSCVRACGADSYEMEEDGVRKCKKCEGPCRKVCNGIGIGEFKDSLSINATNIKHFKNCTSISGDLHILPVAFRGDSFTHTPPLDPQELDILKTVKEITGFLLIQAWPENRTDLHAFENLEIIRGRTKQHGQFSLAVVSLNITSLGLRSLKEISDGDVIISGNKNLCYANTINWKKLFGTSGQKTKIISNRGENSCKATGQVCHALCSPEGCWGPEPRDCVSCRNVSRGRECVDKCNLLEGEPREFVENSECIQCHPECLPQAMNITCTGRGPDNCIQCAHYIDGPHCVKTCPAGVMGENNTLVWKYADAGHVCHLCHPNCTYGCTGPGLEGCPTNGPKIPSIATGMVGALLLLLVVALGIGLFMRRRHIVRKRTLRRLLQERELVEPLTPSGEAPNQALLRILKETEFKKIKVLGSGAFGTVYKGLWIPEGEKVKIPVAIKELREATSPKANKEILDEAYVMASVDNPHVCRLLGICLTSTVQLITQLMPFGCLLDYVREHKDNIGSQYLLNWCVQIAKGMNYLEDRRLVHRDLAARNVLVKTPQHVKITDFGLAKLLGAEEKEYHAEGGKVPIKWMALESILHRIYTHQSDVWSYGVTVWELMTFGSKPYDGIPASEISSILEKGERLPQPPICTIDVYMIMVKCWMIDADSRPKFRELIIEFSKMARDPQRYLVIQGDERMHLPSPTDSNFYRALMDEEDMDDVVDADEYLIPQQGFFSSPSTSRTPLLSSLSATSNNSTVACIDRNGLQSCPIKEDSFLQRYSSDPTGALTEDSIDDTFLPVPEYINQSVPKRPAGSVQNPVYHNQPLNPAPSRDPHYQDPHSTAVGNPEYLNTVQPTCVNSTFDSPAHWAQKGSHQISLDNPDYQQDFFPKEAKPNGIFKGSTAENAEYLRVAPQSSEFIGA

CO[C@@H]1CCN(c2nccc(Nc3cc4c(C(C)C)ccc(N5C[C@H](CS(C)(=O)=O)[C@H]5C)c4cn3)n2)C[C@@H]1F [TIGOZERTINIB]
Vd [1]: 1.6 L/kg
Activity (NCI-H1975 [2]): Active
CLH [3]: 109 µL/min/mg
Vd [4]: 2.3 L/kg
clearance [5]: 32.4 mL/min/kg
half-life [6]: 3.5 h
Activity (NSCLC): Active
Fu [7]: 1.4%
Activity (NCI-H1975 [8]): Active
Activity [9]: Active
Activity [10]: Non-Toxic
Therm_solubility [11]: 11000 µg/mL
Activity [12]: Non-Toxic
F [13]: 49%
logD [14]: 3.8
Activity [15]: Non-Toxic
Activity [16]: Active
Fu [17]: 3.5%
Fu [18]: 1.1%
Vd [19]: 3.9 L/kg
CLH [20]: 89 µL/min/mg
F [21]: 48%
Papp [22]: 8 10^-6 cm/s
clearance [23]: 4.9 mL/min/kg
CLH [24]: 23 µL/min
clearance [25]: 4.9 mL/min/kg
Therm_solubility [26]: 10 µg/mL
clearance [27]: 13.7 mL/min/kg
half-life [28]: 1.3 h
F [29]: 33%
half-life [30]: 4.9 h
Fu [31]: 0.9%

CC(C)c1ccc(N2C[C@H](CS(C)(=O)=O)[C@H]2C)c2cnc(Nc3ccnc(N4CC[C@@H](O)[C@@](C)(F)C4)n3)cc12
CLH [3]: 55 µL/min/mg
half-life [6]: 2.9 h
CLH [32]: 43 µL/min/mg
CLH [33]: 20 µL/min/mg
CLH [34]: 21 µL/min
clearance [35]: 25 mL/min/kg
CLH [20]: 7.2 µL/min/mg
CLH [36]: 33 µL/min
Papp [22]: 9 10^-6 cm/s
CLH [24]: 41 µL/min
clearance [25]: 31.8 mL/min/kg
half-life [28]: 1.3 h
F [37]: 50%

CO[C@@H]1[C@H](O)CN(c2nccc(Nc3cc4c(C(C)C)ccc(N5C[C@H](CS(C)(=O)=O)[C@H]5C)c4cn3)n2)CC1(F)F
CLH [3]: 25 µL/min/mg
IC50 [38]: 2.6 nM
IC50 [39]: 191 nM
half-life [6]: 4.5 h
Ratio [40]: 294
IC50 [41]: 810 nM
efflux ratio [42]: 2
CLH [43]: 49 uL/min/10^6 cells
CLH [20]: 19 µL/min/mg
Papp [22]: 8 10^-6 cm/s
IC50 [44]: 0.7 nM
CLH [24]: 16 µL/min
clearance [25]: 9.1 mL/min/kg

CC(C)c1ccc(N2C[C@H](CS(C)(=O)=O)[C@H]2C)c2cnc(Nc3ccnc(N4CC[C@@](C)(O)[C@@H](F)C4)n3)cc12
CLH [3]: 23 µL/min/mg
IC50 [38]: 3.8 nM
IC50 [39]: 1210 nM
half-life [6]: 4.8 h
IC50 [45]: 0.5 nM
Ratio [40]: 170
IC50 [41]: 1090 nM
efflux ratio [42]: 3
CLH [43]: 1.5 uL/min/10^6 cells
CLH [20]: 5.1 µL/min/mg
Papp [22]: 5 10^-6 cm/s
IC50 [44]: 0.4 nM
CLH [24]: 3.2 µL/min
clearance [25]: 8.8 mL/min/kg

CC[C@]1(F)CN(c2nccc(Nc3cc4c(C(C)C)ccc(N5C[C@H](CS(C)(=O)=O)[C@H]5C)c4cn3)n2)CC[C@H]1O
CLH [3]: 192 µL/min/mg
IC50 [38]: 1.8 nM
IC50 [39]: 709 nM
IC50 [45]: 0.4 nM
IC50 [41]: 761 nM
efflux ratio [42]: 4
CLH [43]: 204 uL/min/10^6 cells
CLH [20]: 5.9 µL/min/mg
Papp [22]: 6 10^-6 cm/s
IC50 [44]: 0.5 nM
CLH [24]: 48 µL/min
